Screening data: PubChem BioAssay, Sanford-Burnham Center for Chemical Genomics
This is a sample that favours compounds with a hit; in the whole collection about 2.4% have one here.
DNMT1 inh – inhibitors of human DNMT1; P26358; DNMT1 molecular beacon, Hinp1I cleavage, fluorescence; inhibition (reported as % activation of signal), % at 10 µM; 360,000 tested, 0.83% active; AID 588458; in the data active = inhibition above about 50%
LMPTP block – blocks human LMPTP phosphatase. 360,000 tested, 0.22% active. P24666. inhibition, % at 20 µM. AID 651560. recombinant LMPTP-A, OMFP fluorogenic substrate, fluorescence intensity;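 active = compounds that cut the enzyme signal by at least half of the control window in the single-dose screen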;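 note: plate controls were DMSO wells with enzyme plus substrate for no effect and substrate without enzyme for full effect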
Target sequence (P24666 whole entry, looked up): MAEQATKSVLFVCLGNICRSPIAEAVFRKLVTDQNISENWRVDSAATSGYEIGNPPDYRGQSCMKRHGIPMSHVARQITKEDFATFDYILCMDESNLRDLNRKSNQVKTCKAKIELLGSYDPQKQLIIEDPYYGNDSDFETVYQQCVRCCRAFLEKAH
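Material: LMPTP-A; amount: 0.625 nM enzyme; doses: single 20 µM dose; times: reaction 50 min, room temperature, dark; technique: fluorescence intensity of OMFP turnover product; benchmarks: no-enzyme and uninhibited controls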
Scp-1 inhibitor – blocks human Scp-1 phosphatase activity | inhibition, % at 20 µM | Recombinant Scp1, phosphopeptide, malachite green phosphate absorbance | 340,000 tested, 0.88% active;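 active = inhibition above about 50% at 20 µM, limit read from the data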;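 note: plate controls were DMSO wells with enzyme for no effect and wells lacking enzyme for full effect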
Target sequence (Q9GZU7 76-261 limits assumed): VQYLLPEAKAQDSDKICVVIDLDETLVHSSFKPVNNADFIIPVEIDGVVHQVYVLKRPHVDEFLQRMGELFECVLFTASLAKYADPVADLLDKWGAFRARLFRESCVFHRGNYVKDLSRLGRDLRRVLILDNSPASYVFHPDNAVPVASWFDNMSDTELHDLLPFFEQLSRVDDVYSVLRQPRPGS
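Material – SCP-1 phosphatase catalytic domain, residues 76-261 · Buffer or medium – Acidic Tris acetate buffer with magnesium and detergent · Also added – Phospho 17-mer peptide substrate · Compound – single 20 µM dose, 1% DMSO · Times – 45 min room-temperature reaction, 5 min colour, 30 min stabiliser · Technique – Phosphate-binding colour reagent, absorbance read at 630 nm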
NadD inh – blocks S. aureus nicotinate mononucleotide adenylyltransferase | purified NadD enzyme, colorimetric absorbance read-out | inhibition, % at 20 µM | 360,000 tested, 0.78% active | AID 602399; in the data active = inhibition above about 26%
SUMO1 PPI mod – alters human SUMO1 binding to SIM partners; AID 602429; SUMO1 binding to a labelled peptide, TR-FRET, 1 h; inhibition, % at 20 µM; 360,000 tested, 0.33% active; P63165; in the data active = inhibition above about 37%
Target sequence (P63165 whole entry, looked up): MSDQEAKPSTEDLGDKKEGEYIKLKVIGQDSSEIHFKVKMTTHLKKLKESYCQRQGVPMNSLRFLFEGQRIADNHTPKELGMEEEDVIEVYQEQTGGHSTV
STEP inh – STEP (human) phosphatase inhibition; P54829; recombinant STEP, OMFP fluorogenic substrate, fluorescence; 360,000 tested, 0.25% active; inhibition, % at 20 µM;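 active = inhibition at 20 µM, scaled per plate between control wells, above about 37%, limit read from the data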;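 note: 0% = DMSO with enzyme and substrate and 100% = substrate only without enzyme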
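Material: STEP (striatal-enriched tyrosine phosphatase) enzyme, cell-free | Medium: 50 mM Bis-Tris pH 6.0 with 2.5 mM DTT and 0.005% Tween 20 | Read-out: Percent inhibition scaled to no-enzyme and uninhibited-enzyme controls, plate-pattern corrected | Signal: Fluorescence read at 480 nm ex / 540 nm em | Times: 20 min reaction, room temperature, in the dark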
STEP inh conf – confirmation of human STEP phosphatase inhibitors. recombinant STEP, OMFP fluorogenic substrate, fluorescence. shares compounds with STEP inh. 520 tested, 32% active. inhibition, % at 20 µM; call rule not given here;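 note: 0% = enzyme with substrate plus DMSO and 100% = substrate without enzyme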
* marks the source's active call; other numbers are inactive results; . = no result shown.

SMILES	DNMT1 inh	LMPTP block	Scp-1 inhibitor	NadD inh	SUMO1 PPI mod	STEP inh	STEP inh conf
Cc1nc(NC(N)=S)sc1C(=O)Nc1ccccc1	0.9	10.8	3.4	5.7	0.3	50.1*	16.3
O=C(N=c1ccn(-c2nc3ccccc3nc2NS(=O)(=O)c2ccccc2)cc1)c1cccs1	9.5	16.0	8.3	19.4	-45.9	-4.6	.
CCOC(=O)N1CCN(C(=O)CSc2nc3ccccc3c(=O)n2-c2ccccc2)CC1	0.0	-1.4	-8.1	1.8	2.0	-5.9	.
O=C(NCc1ccco1)C1CCN(C(=O)c2ccc(Cl)cc2Cl)CC1	-1.1	-0.4	5.3	2.2	1.8	56.1*	10.9
CN(C)S(=O)(=O)c1cccc(NC(=O)c2cc3c(=O)n4ccccc4nc3s2)c1	4.8	-1.3	0.0	2.1	32.4	-2.3	.
NS(=O)(=O)c1ccccc1	1.7	-2.3	-4.0	0.4	0.7	67.8*	46.9*
CC(C)Sc1nnc(NC(=O)c2ccc3c(c2)OCO3)s1	-1.0	1.0	-2.4	-3.1	2.8	-1.4	.
O=C(COC(=O)/C=C/c1cccc(Cl)c1)Nc1ccc2[nH]c(=O)[nH]c2c1	15.9	0.2	-0.8	3.3	3.2	-1.3	.
Cc1cc2c(=Cc3ccc(N(C)C)cc3)c3ccccc3n2[n+]1C	12.4	44.6	-4.7	-1.6	-133.7	24.0	.
CC(C)CNS(=O)(=O)c1ccc(CCC(=O)NCCc2ccccc2)cc1	-0.7	-0.9	-5.7	-5.8	5.6	15.4	.
Cc1cc(Cl)ccc1NC(=S)N(CCCN1CCOCC1)Cc1cccs1	8.9	-2.4	-1.7	-5.0	-0.3	57.2*	11.7
CC1=C(C(=O)OC(C)C)[C@@H](c2ccc(C)o2)NC(=O)N1	0.7	-0.4	-6.5	1.1	2.9	120.4*	1.8
O=C(COc1ccccc1Cl)NCCCNC(=O)c1ccco1	-0.6	-0.2	-7.7	0.7	-3.0	-0.4	.
CCN(CC(=O)NCc1cccs1)C(=O)c1ccc(S(=O)(=O)Nc2ccccc2Cl)cc1	1.6	0.0	-8.1	-4.1	1.2	2.8	.
O=C(O)c1ccc(/C=N/Nc2nc3ccccc3[nH]2)cc1	2.0	14.4	38.5	-2.7	-9.2	48.6*	0.3
CCCCCCC(=O)Nc1cc2c(C)cc(=O)oc2cc1C	7.5	-1.3	2.6	-3.0	1.2	-15.6	.
CN1CCN(C(=S)C(=O)Nc2ccc(Br)cc2)CC1	-0.1	1.2	-4.2	0.1	0.4	94.5*	76.9*
O=C(Nc1ccc2oc(-c3ccncc3)nc2c1)c1ccc(Br)o1	0.5	28.2	16.3	1.7	5.1	66.7*	3.0
COc1ccc(C(=O)Oc2ccc3ccc(=O)oc3c2)cc1	3.6	36.6	9.2	-1.1	-5.0	73.7*	-8.3
CSc1ncc(C(=O)Nc2ccccc2)cn1	3.0	-0.1	1.2	-8.5	1.6	2.7	.
CCn1c(SCc2nc3scc(-c4ccccc4)c3c(=O)[nH]2)nnc1-c1cccs1	-3.1	0.0	-4.6	18.7	12.3	2.7	.
O=C(Oc1ccc2ccc(=O)oc2c1)c1ccccc1	4.3	6.6	-5.1	-1.9	7.5	5.0	.
CCc1cccc(C)c1NC(=S)N(CCCN1CCOCC1)Cc1cccnc1	0.8	-5.2	-5.2	-5.8	4.0	41.0*	4.6
COc1cccc(C(=O)NC(=S)Nc2nnn(C)n2)c1	9.6	-0.4	-2.0	22.7	0.6	-2.9	.
O=C(Nc1ccc(C(=O)N2CCCCC2)cc1)c1cccs1	7.1	1.9	-7.1	-6.3	-16.8	67.8*	4.1
SMILES	DNMT1 inh	LMPTP block	Scp-1 inhibitor	NadD inh	SUMO1 PPI mod	STEP inh	STEP inh conf
Cc1cccc(C)c1NC(=O)C(c1ccccc1)n1c(=O)c(-c2ccco2)nc2ccccc21 (stereo unspecified)	.	2.1	.	.	-9.5	.	.
CCOc1ccccc1-c1noc(CCC(=O)NC2CCCCC2)n1	-1.1	0.8	-1.2	4.6	-0.8	91.8*	-1.0
COc1ccc(CC(=O)Nc2ccc(-c3noc(-c4cc(OC)c(OC)c(OC)c4)n3)cc2)cc1	21.4	-0.9	-13.1	-4.1	-2.9	-2.8	.
COc1ccc(Cn2c(N)c(C#N)c3nc4ccccc4nc32)cc1	-22.0	1.4	-7.7	-2.0	10.0	-4.4	.
COc1cc(/C=C2/C(=O)NN(c3cccc(C)c3)C2=O)cc([N+](=O)[O-])c1O	58.2*	43.2	40.2	4.8	10.2	50.9*	44.8*
CC1=C(O)C(=O)C(C2=C(O)C(=O)C(C)=C(O)C2=O)=C(O)C1=O	1.1	3.8	-1.3	16.7	-12.7	65.1*	21.2*
C/C(=N/NC(=O)CN1CCN(Cc2ccccc2Cl)CC1)c1ccncc1	0.3	-1.5	0.9	-1.3	-2.6	-2.3	.
CN1CCN(C(=S)Nc2ccc(S(N)(=O)=O)cc2)CC1	-4.5	-2.7	-2.2	-2.9	3.8	81.3*	38.8*
S=C(NCCN1CCOCC1)C(=S)NCCN1CCOCC1	4.5	-2.3	-2.2	2.6	-19.1	41.5*	12.9
O=C(CN1CCCCCCC1)N/N=C/c1ccc(F)c(F)c1	15.6	-2.0	-8.7	-3.6	-2.0	1.5	.
CC(=O)Nc1ccc(Nc2nc(-c3sc(NC(C)=O)nc3C)cs2)cc1	-16.3	-1.5	-4.5	-4.8	-15.7	-3.7	.
Cc1ccccc1Nc1n[nH]c(=S)s1	1.1	0.5	.	20.4	-1.0	3.3	.
O=C(Nc1nc2nccc(-c3ccccc3)n2n1)c1ccc(F)cc1	27.9	0.9	-2.7	1.2	4.1	51.6*	-0.6
CC/C(=C/c1sc2ccccc2[n+]1CC)SC	3.5	1.6	-17.2	-0.4	-3.0	0.1	.
COc1ccc(S(=O)(=O)Nc2noc3ccccc23)cc1	3.1	-1.6	-7.7	-3.8	1.5	84.4*	-11.1
O=C(Nc1ccc2oc(-c3ccncc3)nc2c1)c1ccc2c(c1)OCO2	32.5	66.9*	34.5	21.9	43.6*	74.1*	2.7
O=C(O)c1ccc(NC(=S)NC(=O)c2ccc(-c3ccc(Br)cc3)o2)cc1	6.2	79.8*	8.4	10.9	86.2*	97.0*	10.6
CC1(C)C(=O)Nc2ccccc2N1C(=O)COC(=O)CNS(=O)(=O)c1ccc(Br)cc1Cl	-1.1	0.1	3.2	-2.2	-0.2	1.5	.
Clc1ccc(SCc2cc(Cl)nc(-c3ccccc3)n2)cc1	9.1	2.7	-8.9	4.4	-1.5	1.4	.
CCCn1c(SCC(=O)c2c(C)[nH]c(C)c2C(=O)OCC)nc2ccccc21	2.6	0.8	-3.9	-1.8	3.9	59.0*	25.8
